In ChEMBL document CHEMBL1150214, “Isolation, synthesis, and structure-activity relationships of bioactive benzoquinones from Miconia lepidota from the Suriname rainforest” (J Nat Prod, 2001):
Values after ≈ are worked out from the molar mass of the structure shown.

How the values were obtained:
[1] = system: Saccharomyces cerevisiae; assay: Antifungal activity against Saccharomyces cerevisiae 1138 assessed as concentration required to generate kill-zone of 12 mm in diameter after 48 hrs; assay type: functional
Procedure, shortened: (§1)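 Mutant S. cerevisiae strains on an agar-based gel, incubated 48 h with samples. Inhibition zones measured; IC12 (µg/mL) is the concentration producing a 12 mm diameter kill zone. Values with standard deviations come from three separate experiments.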

[2] = system: Saccharomyces cerevisiae; assay: Antifungal activity against Saccharomyces cerevisiae 1353 assessed as concentration required to generate kill-zone of 12 mm in diameter after 48 hrs
[3] = system: Saccharomyces cerevisiae; assay: Antifungal activity against Saccharomyces cerevisiae 1140 assessed as concentration required to generate kill-zone of 12 mm in diameter after 48 hrs; assay type: functional; procedure, shortened: as §1
[4] = system: Saccharomyces cerevisiae; assay: Antifungal activity against Saccharomyces cerevisiae 7 assessed as concentration required to generate kill-zone of 12 mm in diameter; assay type: functional
Procedure, shortened: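 Mutant S. cerevisiae Sc-7 on an agar-based gel, incubated […] with samples. Kill-zone diameters measured; IC12 (µg/mL) is the concentration giving a 12 mm zone. Standard deviations come from three separate experiments.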

[5] = system: A2780; assay: Cytotoxicity against human A2780 cells; assay type: functional, cell-based
[6] = system: M109; assay: Cytotoxicity against mouse M109 cells; assay type: functional, cell-based
Procedure, shortened: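 In vitro antitumor cytotoxicity in murine Madison Lung Carcinoma (M109) cells, run at Bristol-Myers Squibb; value given as IC50 in µg/mL.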

| Molecule | Activity [1] | Activity [2] | Activity [3] | Activity [4] | IC50 [5] | IC50 [6] |
| --- | --- | --- | --- | --- | --- | --- |
| CCCCCCCCCCCCCCCCCCCC1=CC(=O)C=C(OC)C1=O | >2000 µg/mL | >2000 µg/mL | >2000 µg/mL | >2000 µg/mL |  |  |
| CCCCCCCC1=CC(=O)C=C(OC)C1=O | 120 µg/mL | 220 µg/mL | 130 µg/mL | 16 µg/mL | 7.9 µg/mL (≈ 33.4 µM) | 10 µg/mL (≈ 42.3 µM) |
| CCC1=CC(=O)C=C(OC)C1=O | 200 µg/mL | 233 µg/mL | 140 µg/mL | 220 µg/mL |  |  |
| COC1=CC(=O)C=C(C)C1=O | 580 µg/mL | 830 µg/mL | 630 µg/mL | 530 µg/mL |  |  |
| CCCCC1=CC(=O)C=C(OC)C1=O | 220 µg/mL | 210 µg/mL | 150 µg/mL | 80 µg/mL | 3.2 µg/mL (≈ 16.5 µM) |  |
| NYSTATIN | 14 µg/mL |  | 13 µg/mL |  |  |  |
| COC1=CC(=O)C=C(Cc2ccccc2)C1=O | 460 µg/mL | 590 µg/mL | 420 µg/mL | 180 µg/mL |  |  |
| CCCCCCCCCCC1=CC(=O)C=C(OC)C1=O | 380 µg/mL | 380 µg/mL | 380 µg/mL | 3 µg/mL |  | 10 µg/mL (≈ 35.9 µM) |
| CCCCC(O)C1=CC(=O)C=C(OC)C1=O (centres undefined) | 536 µg/mL | 577 µg/mL | 430 µg/mL | 438 µg/mL |  |  |
| CCCCCC1=CC(=O)C=C(OC)C1=O [Primin] | 240 µg/mL | 285 µg/mL | 170 µg/mL | 48 µg/mL | 2.9 µg/mL (≈ 13.9 µM) | 10 µg/mL (≈ 48 µM) |
